Cneo AK release: Cryptococcus neoformans lysis via adenylate kinase release; lysis activity, % at 15 µM; C. neoformans lysis, adenylate kinase release luminescence, 4 h; normalised: neutral wells 0, clomiphene wells 100; 360,000 tested, 0.2% active;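 active = mean lysis activity across replicates of at least 80%, whatever share of replicates individually reach that level; inactive = mean lysis activity below 80%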
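Assay system: log-phase C. neoformans yeast / Quantity: yeast cell density of 5 × 10^6 cells/mL / Medium: fresh YPD growth medium / Compound: single dose / Timing: static 4 h at 37 °C with compound, 1 h detection / Measured by: adenylate kinase release luminescence / Read-out: lysis from increased AK signal / Benchmarks: Clomiphene as positive lysis control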
miR-122 sensor: blocks miR-122 activity in Huh7 sensor cells; Huh7 miR-122 Renilla luciferase sensor, 48 h; neutral wells = 0, positive control = 100; 340,000 tested, 0.3% active; AID 602342; activation (reporter increase), % at 12.5 µM;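 active = mean replicate activation score at least 90 and every replicate individually at or above 90; inconclusive = only one of the two criteria met; inactive = neither criterion met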;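 also: higher luciferase means less miR-122 activity so hits act as miR-122 inhibitors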
DENV2 CPE rescue: inhibitors of DENV2 cytopathic effect; 350,000 tested, 1.7% active; AID 651640; CPE inhibition, % at 9.99 µM; DENV2-infected cells, cytopathic effect rescue, plate reader; in the data active = CPE inhibition above about 20%, passing the limit was not always enough; inconclusive = no clear call, values can overlap the other calls; tested in BHK-21 cells;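 also: 0% = median of neutral control wells and 100% = median of positive control wells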
rRNA inh HTS: selective bacterial rRNA inhibition in E. coli; E. coli WT GFP vs humanized-ribosome RFP mutants, fluorescence, 24 h; stronger effect = lower value; DMSO median 0, no signal -100; GFP signal change (wild-type ribosome), % (no concentration beside the values); AID 720706; 350,000 tested, 1.6% active;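 active = significant combined selectivity score with lowered wild-type GFP, culture density cut under 30%, mutant RFP and density less affected; inactive = any of these conditions unmet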
E-sel inducer: E-selectin induction on HUVECs. HUVEC E-selectin immunofluorescence imaging; normalized: neutral wells 0, TNF-alpha wells 100. activation, % at 7.58 µM. 260,000 tested, 0.37% active. AID 686992;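 active = mean E-selectin-positive cell signal at least 10% of the positive control, reached in at least 60% of replicates, without over 20% cell loss; inconclusive = no rule given, readout overlaps actives, possibly toxicity-flagged; inactive = the rest, including those meeting only one limit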
Target sequence (P16581 whole entry, looked up): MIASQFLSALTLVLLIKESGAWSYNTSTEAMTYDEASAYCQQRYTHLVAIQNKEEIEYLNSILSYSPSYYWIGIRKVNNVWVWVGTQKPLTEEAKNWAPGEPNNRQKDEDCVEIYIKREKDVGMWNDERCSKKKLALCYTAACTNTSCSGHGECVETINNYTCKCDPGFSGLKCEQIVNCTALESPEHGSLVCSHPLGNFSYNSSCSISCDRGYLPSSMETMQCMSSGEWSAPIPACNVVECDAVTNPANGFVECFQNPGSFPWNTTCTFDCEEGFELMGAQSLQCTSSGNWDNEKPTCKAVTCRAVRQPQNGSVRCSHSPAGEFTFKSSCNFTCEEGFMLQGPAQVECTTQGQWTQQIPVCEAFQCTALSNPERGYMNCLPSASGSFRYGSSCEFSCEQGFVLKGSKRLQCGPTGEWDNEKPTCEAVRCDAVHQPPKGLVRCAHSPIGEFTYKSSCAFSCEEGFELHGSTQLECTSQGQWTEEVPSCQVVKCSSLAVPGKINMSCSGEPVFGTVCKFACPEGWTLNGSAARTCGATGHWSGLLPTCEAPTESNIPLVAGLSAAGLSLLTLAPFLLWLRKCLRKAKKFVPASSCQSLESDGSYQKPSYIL
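Read-out: % PE-positive cells | Test system: HUVEC | Doses: One compound dose added by pin transfer | Buffer or medium: EGM-2 over gelatin coat | Signal: Immunofluorescence imaging | Benchmarks: TNF-alpha, DMSO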
The depositor's hits bear a star; ? = inconclusive; . = not tested or not shown; ! = a repeat was not active; [ ] = another dose, or the depositor's remark. Compounds with a hit are over-represented: about 3.1% of the library has one in this group of screens.

SMILES	Cneo AK release	miR-122 sensor	DENV2 CPE rescue	rRNA inh HTS	E-sel inducer
CO[C@@H](CN(C)C(=O)c1ccccc1F)[C@@H](C)CN([C@H](C)CO)S(=O)(=O)c1ccc(Cl)cc1	55	.	3	-4	0
COc1cccc(OC)c1OCCCOc1cccc2cccnc12	0	-3	4	-29*	-1
CC(C)C(=O)Nc1ccc2c(c1)C(=O)N(C)[C@@H]1CC[C@@H](CC(=O)Nc3ccccc3)O[C@@H]1CO2	.	.	?	0	0
CN1C(=O)c2cc(NS(=O)(=O)c3ccc(Cl)cc3)ccc2OC[C@@H]2O[C@H](CC(=O)N3CCc4ccccc4C3)CC[C@H]21	-5	-33[16.7 µM]	40*	-4	0
COC(=O)Cn1c2ccccc2c(=O)n1C(C)C	.	.	21*	6	0
CC(=O)N[C@H]1C=C[C@H](CC(=O)NCC2CCCCC2)O[C@@H]1CO	1	.	10	-2	-1
O=[N+]([O-])c1cc(S(=O)(=O)Nc2ccc(Cl)cc2)ccc1N/N=C/c1ccncc1	0	279*	-2	1	.
C[C@H]1CN([C@@H](C)CO)C(=O)c2cc(-c3cncnc3)cnc2O[C@H]1CN(C)C(=O)Cc1ccccc1	45	15[16.7 µM]	2	8	?
Cc1cccc(NC(=O)CC23CC4CC(C2)CC(n2nnc(C)n2)(C4)C3)c1	-1	-2	3	-23*	.
CCOC(=O)c1[nH]c(C)c(C(=O)Nc2ccccc2C)c1C	-1	138*	3	-7	0
COc1cccc(OCc2cc(C(=O)NCc3ccc4c(c3)OCO4)no2)c1	-9	3	6	-33*	.
C[C@H](CO)N1C[C@H](C)[C@H](CN(C)Cc2ccc(C(F)(F)F)cc2)Oc2ccc(NS(=O)(=O)c3ccc(Cl)cc3)cc2CC1=O	-5	5[16.7 µM]	-9	7	1
O=C(Nc1ccccc1F)N1CCCCN2[C@@H](CO)[C@H](c3ccc(-c4cccnc4)cc3)[C@@H]2C1	0	9[16.7 µM]	-8	-19*	0
CC(C)NC(=O)N(C)C[C@@H]1OCc2cn(nn2)CCCC(=O)N([C@@H](C)CO)C[C@@H]1C	.	-8[16.7 µM]	.	1	0
COc1ccc2c3c([nH]c2c1)[C@@H](CO)N(C(=O)c1ccccc1)CC31CCN(C)CC1	.	.	31*	2	0
COc1ccc2c3c([nH]c2c1)[C@@H](CO)N(C(=O)c1cccc(F)c1)CC31CN(S(=O)(=O)c2cccs2)C1	.	.	.	-5	.
O=C(C[C@H]1CC[C@@H]2[C@H](COC[C@@H](O)CN2C(=O)c2ccncc2)O1)NC1CCC1	4	-4[16.7 µM]	-4	1	0
O=S1(=O)N[C@@H](Cc2ccccc2)COc2cccc(N3CCN(Cc4ccccc4F)CC3)c21	.	.	-4	-26	5
COc1ccc2c3c([nH]c2c1)[C@@H](CO)N(C(=O)c1cccnc1)CC31CCN(Cc2ccccc2)CC1	.	.	-25	0	0
Cn1cc([N+](=O)[O-])c(C(=O)Nc2ccn(C34CC5CC(CC(C5)C3)C4)n2)n1	.	.	-3	-26*	0
COc1cc(C(=O)O/N=C2\C=CC(=O)C=C2C)cc(OC)c1OC	.	.	-5	9	.
CCOc1ccccc1NC(=O)Cn1nnc(C(=O)NCc2ccco2)c1N	-7	136*	.	.	.
O=C(C1CC1)N1CC2(C1)[C@@H](c1ccccc1)[C@@H](CO)N2CC1CCCC1	.	.	0	-6	0
CO[C@H]1CN(C)C(=O)c2cc(NC(C)=O)ccc2OC[C@@H](C)N(Cc2cccnc2)C[C@@H]1C	-1	-7[16.7 µM]	.	2	0
O=C(Nc1cc(S(=O)(=O)N2CCOCC2)ccc1N1CCCC1)c1ccccc1F	-8	-14	-5	13	0
SMILES	Cneo AK release	miR-122 sensor	DENV2 CPE rescue	rRNA inh HTS	E-sel inducer
O=C(C[C@@H]1CC[C@@H]2[C@H](COC[C@@H](O)CN2C(=O)Nc2ccc(Cl)cc2)O1)NC1Cc2ccccc2C1	109*	-11[16.7 µM]	5	-60	0
CO[C@H]1CN(C)C(=O)c2ccc(NS(=O)(=O)c3ccc(-c4ccccc4)cc3)cc2OC[C@H](C)NC[C@@H]1C	.	.	9	-2	0
O=C(c1ccccn1)N1CC2(C1)[C@@H](c1ccccc1)[C@@H](CO)N2C(=O)CC1CC1	.	.	35*	1	0
CN(C)CC(=O)Nc1ccc2c(c1)C(=O)N(C)[C@H]1CC[C@H](CC(=O)Nc3cccc(Cl)c3)O[C@@H]1CO2	.	.	.	-2	.
COc1ccc2c3c(n(C)c2c1)[C@H](CO)N(S(=O)(=O)c1cn(C)cn1)CC31CCN(C)CC1	.	.	32*	-1	0
CC(C)CC#Cc1ccc2c(c1)O[C@H](CN(C)C(=O)c1ccccc1)[C@H](C)CN([C@@H](C)CO)S2(=O)=O	2	-24[16.7 µM]	-2	-2	85*
CC(C)C[C@H]1COc2cccc(N3CCOCC3)c2S(=O)(=O)N1	.	.	10	10	0
C/C=C/c1ccc([C@H]2[C@@H](CO)N(C(=O)NCCC)[C@H]2CN(C)C(=O)CC)cc1	.	.	-9	2	0
CN1c2ccc(-c3ccccc3)cc2[C@@H]2[C@@H](CCN2S(=O)(=O)c2ccccc2F)[C@@H]1CO	4	5[16.7 µM]	68*	-2	0
CNC(=O)C[C@H]1CC[C@H]2[C@@H](COc3ccc(NC(=O)c4ccc(F)c(F)c4)cc3C(=O)N2C)O1	11	0[16.7 µM]	52*	0	0
C[C@@H]1CN([C@H](C)CO)C(=O)c2cc(C3=CCCCC3)cnc2O[C@H]1CN(C)C(=O)Cc1cccnc1	104*	13[16.7 µM]	-5	-4	0
C[C@@H]1CCCCO[C@@H](CN(C)CC2CC2)[C@H](C)CN([C@H](C)CO)C(=O)c2cc(NS(C)(=O)=O)ccc2O1	12	0[16.7 µM]	-5	-1	0
O=C(Nc1ccccc1F)Nc1cc(S(=O)(=O)N2CCOCC2)ccc1N1CCCC1	.	.	-4	-19*	2
Cc1[nH]nc2c1C(c1ccc(Br)cc1)N(Cc1ccccc1)C2=O (stereo not drawn)	.	.	9	-25*	0
N[C@@H](Cc1cc(I)c(Oc2ccc(O)c(I)c2)c(I)c1)C(=O)O	-2	93*!	-7	.	1
NC(=O)c1ncn([C@@H]2O[C@H](C(=O)N[C@H](Cc3c[nH]c4ccccc34)C(=O)N3CCN(C(=O)C4CC4)CC3)[C@@H](O)[C@H]2O)n1	.	.	-1	21	0
O=C(Cc1ccc(Cl)cc1)Nc1ccc(S(=O)(=O)Nc2cnc3ccccc3n2)cc1	.	11	1	-34*	.
C[C@@H]1CCCCO[C@@H](CN(C)C(=O)Nc2cccc3ccccc23)[C@H](C)CN([C@H](C)CO)C(=O)c2cc(NS(=O)(=O)c3ccccc3)ccc2O1	-2	-9[16.7 µM]	10	3	.

Source: PubChem BioAssay
